Results reported in article PMC4201344 (ACS Chemical Biology, 2014).
Changes are numbered by the printed parent chain. Entries after “also recorded” stand apart in the source; their conditions may differ.

Tests used:
Format in all cases: cell-based, C. elegans
GluClβ T6′S, T203A/Y206F = target: T1, GluClβ T6′S, T203A/Y206F (Caenorhabditis elegans, UniProt Q17328, T229A/T283S/Y232F); test: two-electrode voltage clamp, Xenopus laevis oocytes
T1 sequence (Q17328 23-434 T229A/Y232F/T283S): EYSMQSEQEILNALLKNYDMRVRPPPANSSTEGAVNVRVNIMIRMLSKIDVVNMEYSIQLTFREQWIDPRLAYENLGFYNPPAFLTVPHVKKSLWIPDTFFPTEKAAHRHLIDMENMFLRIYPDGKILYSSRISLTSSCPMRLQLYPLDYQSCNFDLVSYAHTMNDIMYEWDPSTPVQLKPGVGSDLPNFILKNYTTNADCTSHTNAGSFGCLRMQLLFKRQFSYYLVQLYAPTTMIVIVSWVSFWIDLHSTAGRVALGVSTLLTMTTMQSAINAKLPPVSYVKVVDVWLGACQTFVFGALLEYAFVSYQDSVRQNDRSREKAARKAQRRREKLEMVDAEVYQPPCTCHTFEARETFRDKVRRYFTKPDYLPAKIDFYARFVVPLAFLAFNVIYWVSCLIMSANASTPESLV

GluClβ T6′S, Q174A/Y206F = target: T2, GluClβ T6′S, Q174A/Y206F (Caenorhabditis elegans, UniProt Q17328, Q200A/T283S/Y232F); test: as above
T2 sequence (Q17328 23-434 Q200A/Y232F/T283S): T1 sequence (Q17328 23-434 T229A/Y232F/T283S) with Q178A, A207T

[1] = system: GluClβ with α signal peptide, T6′S, F96TAG F3–Phe; test: two-electrode voltage clamp, Xenopus laevis oocytes, nonsense suppression; details: glutamate
GluClβ T6′S, Y156F = GluClβ T6′S, Y156F (Caenorhabditis elegans, UniProt Q17328, T283S/Y182F); test: two-electrode voltage clamp, Xenopus laevis oocytes; details: glutamate
GluClβ T6′S, R40E = GluClβ T6′S, R40E (Caenorhabditis elegans, UniProt Q17328, R66E/T283S); test: two-electrode voltage clamp, Xenopus laevis oocytes; details: glutamate
Outline: (§1)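 C. elegans GluClβ (mammalian codon-optimised) in pGEMhe, mutated by QuikChange; T7 mRNA. […] Voltage clamp at −60 mV in Ca-free ND96, pH 7.5. […] Peak currents taken from baseline, normalised, averaged per concentration, and fit to Hill equation (EC50, nH).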

GluClβ T6′S, Y206A = GluClβ T6′S, Y206A (Caenorhabditis elegans, UniProt Q17328, T283S/Y232A); test: as above; details: glutamate
Outline: as §1

GluClβ A20′S = GluClβ A20′S (Caenorhabditis elegans, UniProt Q17328, A297S); test: as above; details: glutamate
Outline: as §1

[2] = system: GluClβ with α signal peptide, T6′S, Y156TAG OMe–Phe; test: two-electrode voltage clamp, Xenopus laevis oocytes, nonsense suppression; details: glutamate
Outline: (§2)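 Site-specific TAG codon, read by 74mer THG73 tRNA ligated to dCA-acylated amino acid; NVOC removed by 5 min xenon-lamp irradiation just before injection. Oocytes coinjected with 37.5 ng mRNA plus ~1 μg/μL tRNA at 48 and 24 h pre-recording; unacylated 76mer tRNA served as read-through control.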

GluClβ T6′A = GluClβ T6′A (Caenorhabditis elegans, UniProt Q17328, T283A); test: two-electrode voltage clamp, Xenopus laevis oocytes; details: glutamate
Outline: as §1

[3] = system: GluClβ T6′S, Y206TAG CN–Phe; test: two-electrode voltage clamp, Xenopus laevis oocytes, nonsense suppression; details: glutamate
GluClβ A17′G = GluClβ A17′G (Caenorhabditis elegans, UniProt Q17328, A294G); test: two-electrode voltage clamp, Xenopus laevis oocytes; details: glutamate
Outline: as §1

GluClβ T13′S = GluClβ T13′S (Caenorhabditis elegans, UniProt Q17328, T290S); test: as above; details: glutamate
Outline: as §1

GluClβ T6′S, S126A = GluClβ T6′S, S126A (Caenorhabditis elegans, UniProt Q17328, S152A/T283S); test: two-electrode voltage clamp, Xenopus laevis oocytes; details: glutamate
[4] = target: T3, GluClβ with α signal peptide, T6′S, F96TAG Phe (Caenorhabditis elegans, UniProt Q17328, T283S); test: two-electrode voltage clamp, Xenopus laevis oocytes, nonsense suppression; details: glutamate
T3 sequence (Q17328 23-434 T283S): T1 sequence (Q17328 23-434 T229A/Y232F/T283S) with A207T, F210Y
Outline: as §2

[5] = system: GluClβ T6′S, Y206TAG Me–Phe; test: two-electrode voltage clamp, Xenopus laevis oocytes, nonsense suppression; details: glutamate

GluClβ T6′S, R40E, sequence (Q17328 23-434 R66E/T283S): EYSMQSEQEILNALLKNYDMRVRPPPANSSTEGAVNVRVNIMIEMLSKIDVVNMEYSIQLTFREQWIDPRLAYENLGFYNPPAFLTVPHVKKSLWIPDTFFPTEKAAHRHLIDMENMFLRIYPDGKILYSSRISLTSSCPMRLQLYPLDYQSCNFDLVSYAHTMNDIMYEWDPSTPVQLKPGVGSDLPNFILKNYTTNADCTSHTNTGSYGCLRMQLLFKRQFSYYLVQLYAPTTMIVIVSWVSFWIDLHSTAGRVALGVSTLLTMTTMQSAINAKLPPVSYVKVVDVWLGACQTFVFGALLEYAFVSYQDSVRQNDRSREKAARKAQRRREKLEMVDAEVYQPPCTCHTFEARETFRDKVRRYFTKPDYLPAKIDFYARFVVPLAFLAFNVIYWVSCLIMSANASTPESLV
GluClβ T6′S, S126A, sequence (Q17328 23-434 S152A/T283S): as the sequence (Q17328 23-434 R66E/T283S) above, with E44R, S130A counted along it
GluClβ T6′A, sequence (Q17328 23-434 T283A): as the sequence (Q17328 23-434 R66E/T283S) above, with E44R, S261A counted along it
GluClβ T6′S, Y156F, sequence (Q17328 23-434 Y182F/T283S): as the sequence (Q17328 23-434 R66E/T283S) above, with E44R, Y160F counted along it
GluClβ T13′S, sequence (Q17328 23-434 T290S): as the sequence (Q17328 23-434 R66E/T283S) above, with E44R, S261T, T268S counted along it
GluClβ A20′S, sequence (Q17328 23-434 A297S): as the sequence (Q17328 23-434 R66E/T283S) above, with E44R, S261T, A275S counted along it
GluClβ A17′G, sequence (Q17328 23-434 A294G): as the sequence (Q17328 23-434 R66E/T283S) above, with E44R, S261T, A272G counted along it
GluClβ T6′S, Y206A, sequence (Q17328 23-434 Y232A/T283S): as the sequence (Q17328 23-434 R66E/T283S) above, with E44R, Y210A counted along it

EC50 (GluClβ T6′S, T203A/Y206F; glutamate): 210 ± 10 µM
Hill (GluClβ T6′S, T203A/Y206F; glutamate): 2.2 ± 0.1
Ω (GluClβ T6′S, T203A/Y206F; mutant cycle analysis T203A, Y206F): 1/37
ΔΔG (GluClβ T6′S, T203A/Y206F; mutant cycle analysis, coupling T203A/Y206F): 2.1 kcal/mol
EC50 (GluClβ T6′S, Q174A/Y206F; glutamate): 920 ± 40 µM
Hill (GluClβ T6′S, Q174A/Y206F; glutamate): 2.2 ± 0.2
Ω (GluClβ T6′S, Q174A/Y206F; mutant cycle analysis Q174A, Y206F): 0.67
ΔΔG (GluClβ T6′S, Q174A/Y206F; mutant cycle analysis Q174A/Y206F): 0.23 kcal/mol
EC50 [1]: 39 ± 1 µM
EC50 (GluClβ T6′S, Y156F): 6.4 ± 0.4 mM
Hill (GluClβ T6′S, Y156F): 1.6 ± 0.1
EC50 (GluClβ T6′S, Y206A): no response
EC50 (GluClβ A20′S): no response
EC50 [3]: 19 ± 1 mM
EC50 (GluClβ A17′G): > 5 mM
EC50 (GluClβ T6′S, S126A): 4.7 ± 0.1 mM
Hill (GluClβ T6′S, S126A): 2.5 ± 0.1
EC50 [4]: 12 ± 1 µM
Hill [4]: 2.8 ± 0.3
Imax [4]: 0.1–4 μA
EC50 [5]: 98 ± 3 µM
SMILES: N[C@@H](CCC(=O)O)C(=O)O [glutamate]
Hill [1]: 2.4 ± 0.2
Imax [1]: 0.06–0.6 μA
EC50 (GluClβ T6′S, R40E): nonfunctional; also recorded: no response
EC50 [2]: nonfunctional; also recorded: no response
EC50 (GluClβ T6′A): not functional; also recorded: very low response
Hill [3]: 2.8 ± 0.2
Imax [3]: 0.8–6 μA
EC50 (GluClβ T13′S): not functional; also recorded: no response
Hill [5]: 2.4 ± 0.1
Imax [5]: 0.05–7 μA
